Measured values as given in ChEMBL document CHEMBL1148568, “Synthesis and biological evaluation of 3-ethylidene-1,3-dihydro-indol-2-ones as novel checkpoint 1 inhibitors” (Bioorg Med Chem Lett, 2006).
One block for each compound: values may come before it.

Experiments:
[1] = target: T1, Serine/threonine-protein kinase Chk1 (Homo sapiens, UniProt O14757); assay: Inhibitory activity against Chk1
T1 sequence (O14757 whole entry): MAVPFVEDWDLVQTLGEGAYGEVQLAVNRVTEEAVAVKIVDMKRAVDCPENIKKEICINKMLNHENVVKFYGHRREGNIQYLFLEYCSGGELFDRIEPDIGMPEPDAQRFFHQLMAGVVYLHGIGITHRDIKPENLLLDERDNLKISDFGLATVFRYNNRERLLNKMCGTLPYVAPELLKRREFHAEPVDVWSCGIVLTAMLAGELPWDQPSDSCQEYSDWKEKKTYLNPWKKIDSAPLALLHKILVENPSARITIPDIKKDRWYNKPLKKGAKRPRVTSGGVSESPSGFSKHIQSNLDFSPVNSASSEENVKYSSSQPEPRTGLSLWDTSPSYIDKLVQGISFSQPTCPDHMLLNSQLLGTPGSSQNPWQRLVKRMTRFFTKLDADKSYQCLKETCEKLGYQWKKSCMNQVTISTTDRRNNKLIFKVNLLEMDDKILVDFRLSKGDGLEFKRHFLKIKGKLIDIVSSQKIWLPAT

[2] = target: Protein kinase C gamma type (Homo sapiens, UniProt P05129); assay: Inhibitory activity against PKC gamma
[3] = target: MAP kinase-activated protein kinase 2 (Homo sapiens, UniProt P49137); assay: Inhibitory activity against MAPKAP2
Sequence of MAP kinase-activated protein kinase 2 (P49137 whole entry): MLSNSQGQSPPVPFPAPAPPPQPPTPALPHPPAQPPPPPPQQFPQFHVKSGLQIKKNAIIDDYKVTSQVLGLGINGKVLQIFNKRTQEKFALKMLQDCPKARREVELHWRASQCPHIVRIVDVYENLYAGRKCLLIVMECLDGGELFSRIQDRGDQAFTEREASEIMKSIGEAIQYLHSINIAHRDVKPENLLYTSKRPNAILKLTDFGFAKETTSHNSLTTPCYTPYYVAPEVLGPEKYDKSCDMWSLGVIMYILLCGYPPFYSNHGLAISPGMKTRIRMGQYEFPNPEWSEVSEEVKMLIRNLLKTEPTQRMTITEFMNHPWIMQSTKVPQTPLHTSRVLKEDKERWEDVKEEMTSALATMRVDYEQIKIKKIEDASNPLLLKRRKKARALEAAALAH

Casein kinase II = Casein kinase II (Homo sapiens, UniProt P19784+P67870+P68400); assay: Inhibitory activity against CK2; assay type: protein-complex assay
[4] = target: Serine/threonine-protein kinase Chk2 (Homo sapiens, UniProt O96017); assay: Inhibitory activity against Chk2
Sequence of Serine/threonine-protein kinase Chk2 (O96017 whole entry): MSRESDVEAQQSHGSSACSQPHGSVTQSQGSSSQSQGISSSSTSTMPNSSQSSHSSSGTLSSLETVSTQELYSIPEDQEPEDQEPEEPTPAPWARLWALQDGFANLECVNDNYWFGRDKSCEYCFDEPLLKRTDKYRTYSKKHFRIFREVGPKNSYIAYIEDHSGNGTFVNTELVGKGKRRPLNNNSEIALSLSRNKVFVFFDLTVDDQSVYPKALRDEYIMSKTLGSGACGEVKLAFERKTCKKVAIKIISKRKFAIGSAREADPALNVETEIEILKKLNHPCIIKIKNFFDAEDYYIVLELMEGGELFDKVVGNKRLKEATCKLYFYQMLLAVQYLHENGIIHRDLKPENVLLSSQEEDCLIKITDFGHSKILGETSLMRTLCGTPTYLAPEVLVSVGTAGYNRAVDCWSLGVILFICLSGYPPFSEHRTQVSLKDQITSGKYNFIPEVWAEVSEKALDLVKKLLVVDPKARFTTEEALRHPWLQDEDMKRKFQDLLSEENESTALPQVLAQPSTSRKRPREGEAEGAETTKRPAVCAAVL

[5] = target: T2, Serine/threonine-protein kinase Sgk1 (Homo sapiens, UniProt O00141); assay: Inhibitory activity against SGK
T2 sequence (O00141 whole entry): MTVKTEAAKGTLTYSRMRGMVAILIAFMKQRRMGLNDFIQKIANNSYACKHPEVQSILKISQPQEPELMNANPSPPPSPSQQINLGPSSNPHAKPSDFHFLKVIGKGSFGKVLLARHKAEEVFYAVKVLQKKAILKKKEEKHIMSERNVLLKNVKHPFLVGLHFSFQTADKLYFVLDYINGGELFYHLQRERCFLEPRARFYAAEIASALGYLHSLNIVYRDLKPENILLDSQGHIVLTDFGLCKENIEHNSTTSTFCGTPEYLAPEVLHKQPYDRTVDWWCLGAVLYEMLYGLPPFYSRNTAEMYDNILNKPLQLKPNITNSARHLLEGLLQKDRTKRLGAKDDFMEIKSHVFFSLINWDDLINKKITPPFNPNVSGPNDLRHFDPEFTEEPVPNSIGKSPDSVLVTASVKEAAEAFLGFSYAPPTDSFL

Angiopoietin-1 receptor = Angiopoietin-1 receptor (Homo sapiens, UniProt Q02763); assay: Inhibitory activity against Tie2
Sequence of Angiopoietin-1 receptor (Q02763 whole entry): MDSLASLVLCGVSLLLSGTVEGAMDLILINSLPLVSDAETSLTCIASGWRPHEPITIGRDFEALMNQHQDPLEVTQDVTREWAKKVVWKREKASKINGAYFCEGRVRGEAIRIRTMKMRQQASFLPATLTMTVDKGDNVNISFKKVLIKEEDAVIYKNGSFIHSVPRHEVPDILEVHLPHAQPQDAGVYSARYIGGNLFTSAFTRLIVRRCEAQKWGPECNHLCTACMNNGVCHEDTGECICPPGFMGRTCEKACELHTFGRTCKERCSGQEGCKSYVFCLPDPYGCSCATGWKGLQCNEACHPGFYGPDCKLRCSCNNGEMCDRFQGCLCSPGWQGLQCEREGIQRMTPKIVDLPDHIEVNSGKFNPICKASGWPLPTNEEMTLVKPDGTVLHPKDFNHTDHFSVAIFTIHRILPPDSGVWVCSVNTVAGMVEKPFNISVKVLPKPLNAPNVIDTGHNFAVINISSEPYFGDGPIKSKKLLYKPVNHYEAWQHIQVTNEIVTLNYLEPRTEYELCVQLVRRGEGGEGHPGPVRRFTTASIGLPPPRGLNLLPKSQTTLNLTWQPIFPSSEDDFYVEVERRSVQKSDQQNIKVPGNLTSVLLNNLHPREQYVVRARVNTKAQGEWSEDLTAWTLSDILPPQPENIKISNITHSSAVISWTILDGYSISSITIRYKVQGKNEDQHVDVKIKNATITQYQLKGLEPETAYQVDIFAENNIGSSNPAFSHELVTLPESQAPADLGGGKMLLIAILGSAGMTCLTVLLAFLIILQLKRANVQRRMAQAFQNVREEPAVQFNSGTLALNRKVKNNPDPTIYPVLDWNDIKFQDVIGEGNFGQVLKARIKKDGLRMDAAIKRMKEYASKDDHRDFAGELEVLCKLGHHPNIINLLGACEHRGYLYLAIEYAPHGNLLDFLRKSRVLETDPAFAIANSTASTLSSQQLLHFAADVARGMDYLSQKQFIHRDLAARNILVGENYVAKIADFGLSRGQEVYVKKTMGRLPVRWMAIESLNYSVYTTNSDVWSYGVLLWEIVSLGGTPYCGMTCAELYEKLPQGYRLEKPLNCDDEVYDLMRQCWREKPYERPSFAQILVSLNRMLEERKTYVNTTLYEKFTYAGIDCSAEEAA

[6] = target: Cyclin-dependent kinase 1 (Homo sapiens, UniProt P06493); assay: Inhibitory activity against CDC2
Sequence of Cyclin-dependent kinase 1 (P06493 whole entry): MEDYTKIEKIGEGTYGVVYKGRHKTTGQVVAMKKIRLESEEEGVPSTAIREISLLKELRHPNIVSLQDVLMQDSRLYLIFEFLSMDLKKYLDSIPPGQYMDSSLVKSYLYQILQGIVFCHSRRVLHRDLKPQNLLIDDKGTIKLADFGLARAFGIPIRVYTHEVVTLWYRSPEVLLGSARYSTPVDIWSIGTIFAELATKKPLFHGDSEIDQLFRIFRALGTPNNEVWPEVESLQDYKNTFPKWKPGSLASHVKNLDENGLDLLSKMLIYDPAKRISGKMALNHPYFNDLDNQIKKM

[7] = target: Proto-oncogene tyrosine-protein kinase Src (Homo sapiens, UniProt P12931); assay: Inhibitory activity against SRC
Sequence of Proto-oncogene tyrosine-protein kinase Src (P12931 2-536 limits assumed): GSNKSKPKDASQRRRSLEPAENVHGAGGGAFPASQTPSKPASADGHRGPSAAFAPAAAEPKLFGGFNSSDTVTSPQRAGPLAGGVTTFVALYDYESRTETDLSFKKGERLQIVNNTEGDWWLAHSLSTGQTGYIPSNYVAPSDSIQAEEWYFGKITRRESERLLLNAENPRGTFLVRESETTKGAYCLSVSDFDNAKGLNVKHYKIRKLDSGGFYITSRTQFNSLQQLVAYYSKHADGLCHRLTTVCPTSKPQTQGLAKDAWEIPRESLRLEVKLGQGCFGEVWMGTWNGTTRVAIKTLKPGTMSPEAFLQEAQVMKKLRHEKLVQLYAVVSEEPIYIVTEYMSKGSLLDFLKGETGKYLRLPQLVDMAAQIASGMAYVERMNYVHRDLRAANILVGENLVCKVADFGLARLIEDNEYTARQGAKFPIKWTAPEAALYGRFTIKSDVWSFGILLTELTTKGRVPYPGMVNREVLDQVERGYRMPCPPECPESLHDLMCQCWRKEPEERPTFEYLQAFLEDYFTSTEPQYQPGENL

[8] = target: Epidermal growth factor receptor (Homo sapiens, UniProt P00533); assay: Inhibitory activity against EGFR
[9] = target: Protein kinase C delta type (Homo sapiens, UniProt Q05655); assay: Inhibitory activity against PKC delta
Sequence of Protein kinase C delta type (Q05655 whole entry): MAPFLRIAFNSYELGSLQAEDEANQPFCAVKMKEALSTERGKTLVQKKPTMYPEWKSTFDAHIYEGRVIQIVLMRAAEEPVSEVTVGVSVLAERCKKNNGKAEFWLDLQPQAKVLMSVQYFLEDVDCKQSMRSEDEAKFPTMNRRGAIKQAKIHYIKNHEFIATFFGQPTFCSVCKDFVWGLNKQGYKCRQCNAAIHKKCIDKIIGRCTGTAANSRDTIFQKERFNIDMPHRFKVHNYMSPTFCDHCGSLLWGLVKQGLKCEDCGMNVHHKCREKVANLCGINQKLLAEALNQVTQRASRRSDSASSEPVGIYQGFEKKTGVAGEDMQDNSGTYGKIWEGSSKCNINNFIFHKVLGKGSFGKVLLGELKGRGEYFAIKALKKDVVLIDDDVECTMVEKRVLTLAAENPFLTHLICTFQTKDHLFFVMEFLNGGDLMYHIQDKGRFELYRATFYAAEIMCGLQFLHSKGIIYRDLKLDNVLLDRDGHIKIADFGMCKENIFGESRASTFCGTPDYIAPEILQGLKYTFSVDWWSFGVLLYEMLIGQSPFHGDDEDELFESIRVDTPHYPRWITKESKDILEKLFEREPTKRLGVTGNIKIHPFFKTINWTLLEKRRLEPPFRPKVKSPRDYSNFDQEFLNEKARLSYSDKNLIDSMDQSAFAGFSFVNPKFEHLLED

HeLa [10] = assay: Antiproliferative activity against human HeLa cells by MTS assay; assay type: functional, cell-based
Method in brief: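 p53-deficient human cervical cancer HeLa cells were treated with the test compound alone over varying concentrations. Proliferation was read out by MTS, and the antiproliferative EC50 was determined.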

HeLa [11] = assay: Antiproliferative activity against human HeLa cells by MTS assay in the presence of doxorubicin; assay type: functional, cell-based

Structure (SMILES): COc1cc(-c2ccc3c(c2)NC(=O)/C3=C\c2ccc[nH]2)ccc1O
IC50 [2]: > 50000 nM
IC50 [3]: > 50000 nM
IC50 (Casein kinase II): > 50000 nM
IC50 [4]: 21700 nM
IC50 [5]: > 50000 nM
IC50 (Angiopoietin-1 receptor): > 50000 nM
IC50 [6]: > 50000 nM
IC50 [7]: > 50000 nM
IC50 [8]: > 50000 nM
IC50 [9]: > 50000 nM

Structure (SMILES): O=C1Nc2cc(-c3ccc(F)c(F)c3)ccc2/C1=C/c1cc[nH]c1
IC50 [1]: > 10000 nM

Structure (SMILES): Cc1ccc(-c2ccc3c(c2)NC(=O)/C3=C\c2cc[nH]c2)cc1
IC50 [1]: > 10000 nM

Structure (SMILES): COc1cc(-c2ccc3c(c2)NC(=O)/C3=C\C2CCCN2)ccc1O (stereo unspecified)
IC50 [1]: 3970 nM

Structure (SMILES): COc1cc(-c2ccc3c(c2)NC(=O)/C3=C\c2[nH]c(C)cc2-c2ccccc2)ccc1O
IC50 [1]: > 10000 nM

Structure (SMILES): COc1cc(-c2ccc3c(c2)NC(=O)/C3=C\c2ncc[nH]2)ccc1O
IC50 [2]: > 50000 nM
IC50 [1]: 18 nM
IC50 [4]: 14600 nM
IC50 [5]: 1500 nM
IC50 (Angiopoietin-1 receptor): 23300 nM
IC50 [6]: 251 nM
IC50 [7]: > 50000 nM
IC50 [8]: > 50000 nM
IC50 [9]: > 50000 nM

Structure (SMILES): COc1cc(-c2ccc3c(c2)/C(=C/c2c[nH]c4ccccc24)C(=O)N3)ccc1O
IC50 [1]: > 50000 nM

Structure (SMILES): COc1cc(-c2ccc3c(c2)/C(=C/c2cccc(OC)c2OC)C(=O)N3)ccc1O
IC50 [1]: > 50000 nM

Structure (SMILES): COc1cc(-c2ccc3c(c2)NC(=O)/C3=C\c2cccc(OC)c2OC)ccc1O
IC50 [1]: > 50000 nM

Structure (SMILES): COc1cc(-c2ccc3c(c2)NC(=O)/C3=C\c2cc[nH]c2)cc(OC)c1OC
IC50 [1]: > 10000 nM

Structure (SMILES): O=C1Nc2cc(-c3ccc(OC(F)(F)F)cc3)ccc2/C1=C/c1cc[nH]c1
IC50 [1]: > 10000 nM

Now from value to compound:

IC50 [1]: 29 nM
Structure (SMILES): O=C1Nc2cc(-c3ccc(O)cc3)ccc2/C1=C/c1cc[nH]c1

IC50 [1]: 445 nM
Structure (SMILES): COc1cc(-c2ccc3c(c2)NC(=O)/C3=C\c2c[nH]c3nc(C#N)ccc23)ccc1O

IC50 [1]: 120 nM
Structure (SMILES): COc1cc(-c2ccc3c(c2)NC(=O)/C3=C\c2[nH]c(C)cc2C)ccc1O

IC50 [1]: 75 nM
Structure (SMILES): COC(=O)CCc1c(C)[nH]c(/C=C2\C(=O)Nc3cc(-c4ccc(O)c(OC)c4)ccc32)c1C

IC50 [1]: 10 nM
Structure (SMILES): COc1cc(O)ccc1-c1ccc2c(c1)NC(=O)/C2=C\c1cc[nH]c1

IC50 [1]: 3460 nM
Structure (SMILES): COc1cc(-c2ccc3c(c2)/C(=C/c2c[nH]c4c(C)cccc24)C(=O)N3)ccc1O

IC50 [1]: 1310 nM
Structure (SMILES): COc1cc(-c2ccc3c(c2)NC(=O)/C3=C\c2c[nH]c3c(C)cccc23)ccc1O

IC50 [1]: 92 nM
Structure (SMILES): COc1cc(-c2ccc3c(c2)NC(=O)/C3=C\c2c[nH]c3ccccc23)ccc1O

IC50 [1]: 2840 nM
Structure (SMILES): COc1cc(-c2ccc3c(c2)/C(=C/c2ccc[nH]2)C(=O)N3)ccc1O

IC50 [1]: 25 nM
Structure (SMILES): COc1cc(-c2ccc3c(c2)NC(=O)/C3=C\c2cc[nH]c2)ccc1O

IC50 [1]: 1030 nM
Structure (SMILES): Nc1ccc(-c2ccc3c(c2)NC(=O)/C3=C\c2cc[nH]c2)cc1

IC50 [1]: 1280 nM
Structure (SMILES): COc1cc(-c2ccc3c(c2)NC(=O)/C3=C\c2[nH]c(C)c(CN(C)C)c2C(C)C)ccc1O

IC50 [3]: > 50000 nM
IC50 (Casein kinase II): 41700 nM
IC50 [1]: 4 nM
IC50 [4]: 22700 nM
IC50 [5]: > 50000 nM
EC50 (HeLa [10]): 10 nM
IC50 [6]: 454 nM
EC50 (HeLa [11]): 180 nM
IC50 [7]: 2380 nM
Structure (SMILES): COc1cc(-c2ccc3c(c2)NC(=O)/C3=C\c2c[nH]c3ncccc23)ccc1O

IC50 [1]: 47 nM
Structure (SMILES): COc1cc(-c2ccc3c(c2)NC(=O)/C3=C\c2[nH]c(C)c(CCO)c2C)ccc1O

IC50 [1]: 3460 nM
Structure (SMILES): COc1cc(-c2ccc3c(c2)NC(=O)/C3=C\c2[nH]c(C)cc2C(C)C)ccc1O
